An excerpt weighted towards active compounds, which were near 2.2% of everything screened.
MT1-MMP txn act – activates MT1-MMP transcription; HT1080 MT1-MMP promoter luciferase reporter, luminescence, overnight; hits give high values; activation factor at 10 µM; 0.16% of 86,000 active; AID 750;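 active means activation factor of at least 2 for MT1-MMP transcription at 10 µM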
CD11b adhes inh – CD11b/CD18-fibrinogen binding inhibition. P05107+P11215. K562 CD11b/CD18 adhesion to fibrinogen, ATPlite luminescence; Mn2+ added to activate the integrin. inhibition, % at 10 µM. 0.54% of 93,000 active;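 active means primary inhibition of 50% or more at 10 µM, then 40% or more on retest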
Mac1 fbg enh – increases human CD11b/CD18 adhesion to fibrinogen. P05107+P11215. K562 CD11b/CD18 adhesion to fibrinogen, ATPlite luminescence. activation, % at 10 µM. 0.07% of 93,000 active. AID 1499;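 active means 10 µM primary screen giving 50% or more activity, confirmed by 40% or more on retest at that dose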
RORa activator – activators of human nuclear receptor RORA; P35398; CHO-K1 Gal4-RORA LBD luciferase reporter, luminescence; percent increase over mock-subtracted basal signal; activation, % at 10 µM; 1.5% of 65,000 active;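 active means activation above the mean of all tested compounds plus 3 SD, cut at about 49% in these data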;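 further: 0% = DMSO-treated RORA cells and 100% = added signal equal to DMSO minus mock-transfected cells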
Target sequence (P35398 whole entry, looked up, the tested form may be a part): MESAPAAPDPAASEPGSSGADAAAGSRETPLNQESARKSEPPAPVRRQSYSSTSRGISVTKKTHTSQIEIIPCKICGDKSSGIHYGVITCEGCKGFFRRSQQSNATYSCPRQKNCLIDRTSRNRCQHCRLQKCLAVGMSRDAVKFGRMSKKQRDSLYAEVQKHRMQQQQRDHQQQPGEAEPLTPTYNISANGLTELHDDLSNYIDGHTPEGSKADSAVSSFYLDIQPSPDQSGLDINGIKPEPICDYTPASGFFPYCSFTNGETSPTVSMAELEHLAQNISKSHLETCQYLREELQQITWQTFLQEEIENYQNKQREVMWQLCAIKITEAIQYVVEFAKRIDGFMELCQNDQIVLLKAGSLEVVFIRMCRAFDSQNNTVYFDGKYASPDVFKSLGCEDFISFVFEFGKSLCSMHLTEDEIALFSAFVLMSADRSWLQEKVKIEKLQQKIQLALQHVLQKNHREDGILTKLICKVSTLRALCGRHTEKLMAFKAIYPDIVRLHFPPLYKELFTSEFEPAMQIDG
Candida biofilm – kills Candida albicans biofilms; C. albicans biofilm + clotrimazole, Alamar Blue; inhibition, % at 6 µM; 0.14% of 85,000 active; AID 834;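 active means inhibition above 20%; inactive means inhibition below 20%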;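 further: preformed 24 hr biofilms exposed to compound for 48 hr; 0% = biofilm without compound and 100% = blank killed by clotrimazole plus chlorhexidine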
SF1 activator – activators of human nuclear receptor SF-1 | CHO-K1 Gal4-SF-1 LBD luciferase reporter; % increase over DMSO SF-1-specific signal | 1.9% of 65,000 active | activation, % at 10 µM | Q13285 | AID 522;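 active means activation above the mean activation of all tested compounds plus 3 SD, cut at about 50% in these data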
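Compound – one dose, 10 µM compound, 1% DMSO · Test system – transient Gal4-SF-1 LBD reporter, CHO-K1 · Input – 4,000 cells in each well · Read-out basis – percent activation relative to DMSO median and mock-transfected background · Replicates – single measurement per compound · Technique – steady-glow luciferase luminescence, read after 15 min reagent incubation · Timing – 20 h compound treatment, 37 °C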
* = called active by the depositor; nt = not tested or not shown.

SMILES	MT1-MMP txn act	CD11b adhes inh	Mac1 fbg enh	RORa activator	Candida biofilm	SF1 activator
CCOC(=O)C1CCN(S(=O)(=O)c2ccc(C(C)=O)cc2)CC1	1.3	nt	nt	nt	0	nt
Cc1ccc(NC(=O)N2CCC(C(=O)NCc3ccccc3)CC2)cc1	1	nt	nt	-20	5	21
CCn1nccc1C(=O)Nc1ccc(Cl)cc1Cl	1.3	-4	4	31	0	67*
O=C(COC(=O)c1cnccn1)NCc1ccccc1	1.2	-8	-4	nt	6	nt
N#Cc1c(N2CCCC2)nc(N)c2c(N)nc(N3CCCC3)cc12	1.2	nt	nt	28	nt	50*
O=C(COc1ccccc1)Nc1cccc(-c2nnc(-c3ccccc3)o2)c1	1.1	7	2	-5	2	46
O=[N+]([O-])c1ccccc1NCCNc1ncc(C(F)(F)F)cc1Cl	nt	-2	1	nt	nt	nt
CCCc1cc(C(=O)Nc2ccccc2SC)no1	1.5	2	2	1	3	56*
CC1=C(C(=O)OCC(Br)(Br)Br)C(c2ccccc2)NC(=O)N1CCCC(=O)O (stereo not given)	1.3	nt	nt	nt	nt	nt
CC(C)(O)c1cc(=O)sc2nc3ccccc3n12	1.2	nt	nt	71*	nt	53*
C=CCNC(=O)C1CCN(c2nc(C)cc(-c3ccccc3)n2)CC1	1.7	-16	-2	33	1	102*
O=C(OCc1nc2ccccc2c(=O)[nH]1)c1cccs1	1.4	-2	1	-2	5	2
Nc1nc(-c2ccccc2)cc(-c2ccccc2O)n1	1.2	3	5	49*	-2	19
CN1c2ccccc2C(O)=C(C(=S)Nc2ccc(Cl)cc2)S1(=O)=O	nt	52*	-6	nt	nt	nt
c1coc(CNc2ncnc3nc[nH]c23)c1	1.1	-1	-3	-21	10	3
O=C(Nc1ccc2c(c1)OCO2)c1ccncc1	1.4	-28	-4	6	6	0
COC(=O)Nc1ccc(Oc2ccccc2)cc1	1.1	-16	0	-6	9	4
Fc1cccc(NCc2cn3ccccc3n2)c1	1.1	6	-1	45	5	72*
O=C(Nc1ccccc1)OCc1ccccn1	1.6	-20	-2	60*	2	28
C/C(=C\C(=O)c1ccc(Br)cc1)NCc1ccc(C)cc1	1.2	81*	-11	nt	4	nt
Clc1ccc(-c2nnc3n2CCCCC3)cc1	1.1	15	-2	nt	2	nt
CC1CCc2c(sc3nc(CN4CCN(S(=O)(=O)c5ccccc5[N+](=O)[O-])CC4)[nH]c(=O)c23)C1 (stereo not given)	nt	-2	29	nt	nt	nt
O=C(/C=C/Nc1ccc(F)c(Cl)c1)c1ccco1	1.7	-1	0	62*	1	55*
CC(/C=N/NC(=O)c1cc(-c2cccnc2)nc2c1c(C)nn2-c1ccccc1)=C\c1ccccc1	nt	-29	21	nt	nt	nt
CC1CN(Cc2nc3c(c(=O)n(C)c(=O)n3C)n2Cc2ccc(Cl)cc2)CC(C)O1 (stereo not given)	1.2	nt	nt	6	nt	9
SMILES	MT1-MMP txn act	CD11b adhes inh	Mac1 fbg enh	RORa activator	Candida biofilm	SF1 activator
O=C(Nc1cccc(-c2nnc(-c3ccccc3)o2)c1)c1ccc(Br)o1	1.2	7	16	11	4	67*
Cc1ccc(-c2cc(C(=O)NCc3cccs3)no2)cc1	1.3	2	9	59*	6	60*
Cc1ccc(SCc2c(C#N)c3ccccc3n2C)cc1	1.1	nt	nt	-6	-1	-14
O=C(Nc1cnc2ccccc2c1)c1cccc(-n2cnnn2)c1	1.8	17	3	37	3	56*
N#Cc1c(/N=C/c2ccco2)sc2c1CCCCC2	1	79	-4	45	3	82*
S=C(c1ccc(-c2ccccc2Cl)o1)N1CCOCC1	1.7	-3	-5	54*	6	37
O=c1c2ccccc2nnn1CSc1nnc2ccccn12	1.5	-8	-3	23	2	78*
CCCCOc1ccc(CNC(=S)N/N=C/c2ccc(OC)c(OC)c2)cc1	nt	9	-2	nt	nt	nt
CCCCCCSc1nsc(NC(C)=O)n1	1.3	3	0	75*	7	21

Bioassay records as filed in PubChem BioAssay.
